Reference: ChEMBL document CHEMBL1154086, “Novel Biginelli dihydropyrimidines with potential anticancer activity: a parallel synthesis and CoMSIA study” (Eur J Med Chem, 2009)
The source made the active and inactive calls. The calls are words filed in the database; no cut-off is given here.

What was measured:
Type in all cases: functional
[1] = tested on: Radical scavenging activity; test: Antioxidant activity assessed as DPPH radical scavenging activity at 100 ug after 30 mins by ELISA
Method in brief: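 Ethanolic DPPH (200 µl) mixed with 10 µl compound solution (100 µg) in 96-well plate, 37 °C for 30 min; decrease in absorbance read at 490 nm on ELISA reader. Ascorbic acid (10 µg) standard.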

[2] = tested on: MCF7; test: Anticancer activity against human MCF7 cells assessed as cell viability at 10 ug after 3 hrs by trypan blue dye exclusion assay
Method in brief: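 MCF-7 cells grown in peritoneal cavity of albino mice (25–30 g) after i.p. injection of 1 × 10^6 cells/ml; aspirated day 15, washed three times in HBSS, adjusted to 1 × 10^6 cells/ml. 0.1 ml cells plus 0.1 ml compound (10 µg), 37 °C, 5% CO2, 3 h. Trypan blue (0.4%, 1:1) exclusion, haemocytometer count; % cytotoxicity versus untreated control, triplicate.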

[3] = tested on: Radical scavenging activity; test: Antioxidant activity assessed as DPPH radical scavenging activity after 30 mins by ELISA
Method in brief: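 DPPH discolouration in 96-well plate: 200 µl ethanolic DPPH plus 10 µl compound solution; 37 °C, 30 min; absorbance at 490 nm on ELISA reader. IC50 (concentration inhibiting 50% of free radicals) from serial dilutions below 100 µg. Ascorbic acid (10 µg) standard.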

SMILES | Activity [1] | Activity [2] [%] | IC50 [3] [µg]
CC1=C(C(=O)Nc2ccccc2Cl)C(c2ccccc2O)NC(=S)N1 (centres undefined) | inactive | 49 | 
CNC(=O)C1=C(C)NC(=S)NC1c1ccco1 (centres undefined) | inactive | 57 | 
CNC(=O)C1=C(C)NC(=O)NC1c1ccncc1 (centres undefined) | inactive | 64 | 
CNC(=O)C1=C(C)NC(=S)NC1c1ccccc1O (centres undefined) | inactive | 45 | 
CNC(=O)C1=C(C)NC(=O)NC1c1ccccc1 (centres undefined) | inactive | 27 | 
CC1=C(C(=O)Nc2ccccc2Cl)C(c2cccc([N+](=O)[O-])c2)NC(=S)N1 (centres undefined) | inactive | 13 | 
CC1=C(C(=O)Nc2ccccc2Cl)C(c2ccc(Br)cc2)NC(=S)N1 (centres undefined) | inactive | 18 | 
CC1=C(C(=O)Nc2ccccc2Cl)C(c2ccncc2)NC(=O)N1 (centres undefined) | inactive | 59 | 
CC1=C(C(=O)Nc2ccccc2Cl)C(c2ccccc2O)NC(=O)N1 (centres undefined) | inactive | 58 | 
CNC(=O)C1=C(C)NC(=S)NC1c1ccc(O)c(OC)c1 (centres undefined) | inactive | 41 | 
CC1=C(C(=O)Nc2ccccc2Cl)C(c2ccco2)NC(=O)N1 (centres undefined) | inactive | 69 | 
CC1=C(C(=O)Nc2ccccc2Cl)C(c2ccccc2)NC(=O)N1 (centres undefined) | inactive | 30 | 
CNC(=O)C1=C(C)NC(=S)NC1c1ccc(OC)cc1 (centres undefined) | inactive | 48 | 
CNC(=O)C1=C(C)NC(=S)NC1c1cccc([N+](=O)[O-])c1 (centres undefined) |  | 39 | 58
COc1cc(C2NC(=O)NC(C)=C2C(=O)Nc2ccccc2Cl)ccc1O (centres undefined) | inactive | 52 | 
CNC(=O)C1=C(C)NC(=O)NC1c1ccc(O)c(OC)c1 (centres undefined) | inactive | 49 | 

SMILES | Activity [1] | Activity [2] [%] | IC50 [3] [µg]
CNC(=O)C1=C(C)NC(=S)NC1c1ccccc1 (centres undefined) | inactive | 35 | 
COc1ccc(C2NC(=S)NC(C)=C2C(=O)Nc2ccccc2Cl)cc1 (centres undefined) | inactive | 47 | 
CC1=C(C(=O)Nc2ccccc2Cl)C(c2ccccc2)NC(=N)N1C#N (centres undefined) | inactive | 35 | 
CC1=C(C(=O)Nc2ccccc2Cl)C(C(=O)/C=C/c2ccccc2)NC(=O)N1 (centres undefined) | inactive | 79 | 
COc1ccc(C2NC(=O)NC(C)=C2C(=O)Nc2ccccc2Cl)cc1 (centres undefined) | inactive | 51 | 
CC1=C(C(=O)Nc2ccccc2Cl)C(c2cccc([N+](=O)[O-])c2)NC(=O)N1 (centres undefined) | inactive | 29 | 
CNC(=O)C1=C(C)NC(=O)NC1c1ccco1 (centres undefined) | inactive | 61 | 
CC1=C(C(=O)Nc2ccccc2Cl)C(c2ccc(Br)cc2)NC(=O)N1 (centres undefined) | inactive | 7 | 
CNC(=O)C1=C(C)NC(=O)NC1c1ccc(OC)cc1 (centres undefined) | inactive | 41 | 
CNC(=O)C1=C(C)NC(=O)NC1C(=O)/C=C/c1ccccc1 (centres undefined) | inactive | 47 | 
COc1cc(C2NC(=S)NC(C)=C2C(=O)Nc2ccccc2Cl)ccc1O (centres undefined) | inactive | 45 | 
CNC(=O)C1=C(C)NC(=O)NC1c1cccc([N+](=O)[O-])c1 (centres undefined) |  | 23 | 63
CC1=C(C(=O)Nc2ccccc2Cl)C(c2ccncc2)NC(=S)N1 (centres undefined) | inactive | 72 | 
CC1=C(C(=O)Nc2ccccc2Cl)C(c2ccccc2)NC(=S)N1 (centres undefined) | inactive | 25 | 
CC1=C(C(=O)Nc2ccccc2Cl)C(c2ccco2)NC(=S)N1 (centres undefined) | inactive | 76 | 
CC1=C(C(=O)Nc2ccccc2Cl)C(C(=O)/C=C/c2ccccc2)NC(=S)N1 (centres undefined) | inactive | 71 | 
